ChEMBL document CHEMBL5584332, “Structure and Biosynthesis of Perochalasins A-C, Open-Chain Merocytochalasans Produced by the Marine-Derived Fungus Peroneutypa sp. M16” (J Nat Prod, 2024)

How the values were obtained:
[1] = system: Plasmodium falciparum; experiment: Resistance index, ratio of IC50 for drug-resistant Plasmodium falciparum Dd2 to IC50 for Plasmodium falciparum 3D7; assay type: functional
Procedure, shortened: (§1)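 Resistance index computed as IC50 against the resistant strain divided by IC50 against 3D7. IC50 values are mean ± standard deviation of two independent experiments in triplicate. Resistant strains: Dd2 (CQ, SDX, PYR, MQ, CYC), TM90C6B (CQ, PYR, ATO) and 3D7r_MMV848 (MMV692848).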

[2] = Cytotoxicity against human HepG2 cells; assay type: toxicity, cell-based
[3] = system: Plasmodium falciparum; experiment: Antiplasmodial activity against drug-resistant Plasmodium falciparum Dd2; assay type: functional, organism-based
Procedure, shortened: (§2)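 In vitro asexual P. falciparum growth inhibition, reported as IC50. The strains were chloroquine-sensitive 3D7; Dd2, resistant to CQ, SDX, PYR, MQ and CYC; TM90C6B, resistant to CQ, PYR and ATO; and 3D7r_MMV848, resistant to MMV692848. A standard antimalarial served as control for each resistant strain. Values are mean ± standard deviation of two independent experiments run in triplicate.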

[4] = system: Plasmodium falciparum; experiment: Antiplasmodial activity against drug-resistant Plasmodium falciparum 3D7r_MMV848; assay type: functional, organism-based; procedure, shortened: as §2
[5] = system: Plasmodium falciparum; experiment: Resistance index, ratio of IC50 for drug-resistant Plasmodium falciparum TM90C6B to IC50 for Plasmodium falciparum 3D7; assay type: functional; procedure, shortened: as §1
[6] = system: Plasmodium falciparum; experiment: Antiplasmodial activity against drug-resistant Plasmodium falciparum TM90C6B; assay type: functional, organism-based; procedure, shortened: as §2
[7] = system: Plasmodium falciparum; experiment: Resistance index, ratio of IC50 for drug-resistant Plasmodium falciparum 3D7r_MMV848 to IC50 for Plasmodium falciparum 3D7; assay type: functional; procedure, shortened: as §1
[8] = Selectivity index, ratio of IC50 for human HepG2 cells to IC50 for Plasmodium falciparum 3D7; assay type: toxicity; details: HepG2 cells versus Plasmodium falciparum 3D7, read-out: Ratio IC50
[9] = system: Plasmodium falciparum; experiment: Antiplasmodial activity against Plasmodium falciparum 3D7; assay type: functional, organism-based; procedure, shortened: as §2

SMILES | Ratio IC50 [1] | IC50 [2] | IC50 [3] | IC50 [4] | Ratio IC50 [5] | IC50 [6] | Ratio IC50 [7] | selectivity ratio [8] | IC50 [9]
CC1=C(C)[C@H]2[C@H](Cc3ccc(O)cc3)NC(=O)[C@]23OC(=O)C/C=C(/C)C(=O)[C@@H](C)C/C=C/[C@H]3[C@@H]1O | 1.6 | > 100 µM | 7 µM | 4 µM | 1.4 | 6 µM | 0.9 | > 23 | 4.4 µM
CCc1nc(N)nc(N)c1-c1ccc(Cl)cc1 [PYRIMETHAMINE] | >166 | – | > 10 µM | – | – | – | – | – | –
CC(C)c1c(C(=O)Nc2ccccc2)c(-c2ccccc2)c(-c2ccc(F)cc2)n1CC[C@@H](O)C[C@@H](O)CC(=O)O [ATORVASTATIN] | – | – | – | – | >1428 | > 1 µM | – | – | –
